Assay results collected from several papers.
Protocols differ between the studies behind these lines.
CDK16: Cyclin-dependent kinase 16 (CDK16, Homo sapiens, UniProt Q00536)
CDK16 with cyclin Y: Cyclin-dependent kinase 16, with cyclin Y (CDK16, Homo sapiens, UniProt Q00536)

Compound | target | assay | conditions | endpoint | result
c1ccc(CNc2nc(N3CCOc4ccccc43)nc3c2CCCC3)cc1 | CDK16 | target engagement in cells, inhibitor, chemoproteomics | 20 mM | inhibition | 2.9%
CC(C)(C)c1nc2c(s1)c1nc(N)ncc1c1ccc(NS(=O)(=O)c3c(F)cccc3F)c(F)c12 | CDK16 with cyclin Y | enzyme activity, inhibitor, radiometric | 1 µM | remaining activity | 87%
CCN1CCC2(CC1)NC(=O)c1c(c3ccc(Cl)c(Cl)c3n1C)C2C#N (racemic) | CDK16 | thermal stability, DSF | 10 µM | ΔTm | 0 °C
CS(=O)(=O)Nc1cccc(-c2csc(NC(=O)CSc3nc4nccnc4c(=O)n3CCc3ccccc3)n2)c1 | CDK16 with cyclin Y | enzyme activity, inhibitor | 10 µM | inhibition | -1%
Cn1c2c(c3ccc(Cl)c(Cl)c31)C(C#N)C1(CCN(C(=O)OC(C)(C)C)CC1)NC2=O (racemic) | CDK16 | thermal stability, DSF | 10 µM | ΔTm | 0 °C
CCCCNc1ncc2c(-c3ccc(F)cc3)nn(C[C@H]3CC[C@H](N)CC3)c2n1 | CDK16 | target engagement in cells, inhibitor, chemoproteomics | 20 mM | inhibition | 38.5%
O=C(O)c1cc(-c2ccc(C3CCNCC3)cc2)c2ccc(-c3ccc(C(F)(F)F)cc3)cc2c1 | CDK16 | cell-free assay, competition with immobilised ligand | 1 µM | remaining binding | 100%
Cc1ccc(C(=O)NCc2ccsc2)cc1C#Cc1cn(C(C)C)c2ncnc(N)c12 | CDK16 with cyclin Y | enzyme activity, inhibitor | 1 µM | activity vs control | 101%
CNC(=O)Nc1ccc2c(c1)CC[C@@]21OC(=O)N(CC(=O)N(Cc2ccc(F)cc2)[C@@H](C)C(F)(F)F)C1=O | CDK16 | cell-free assay, competition with immobilised ligand | 1 µM | remaining binding | 75%
Cn1c2c(c3ccc(Cl)c(Cl)c31)C(C#N)C(C)(C)NC2=O (stereo not drawn) | CDK16 | thermal stability, DSF | 10 µM | ΔTm | 0.7 °C
CCS(=O)(=O)c1cc2cc(C[C@](O)(CC(C)(C)c3ccc(F)cc3C(N)=O)C(F)(F)F)[nH]c2cn1 | CDK16 | cell-free assay, competition with immobilised ligand | 1 µM | remaining binding | 100%
Cn1c2c(Cl)c(Cl)ccc2c2cn[nH]c(=O)c21 | CDK16 | thermal stability, DSF | 10 µM | ΔTm | 0.8 °C
